From ChEMBL document CHEMBL4330056, “Synthesis and Cytotoxic and Antiviral Profiling of Pyrrolo- and Furo-Fused 7-Deazapurine Ribonucleosides” (J Med Chem, 2018)
The source made the active and inactive calls. No cut-off for these calls is given here.

Key:
Adenosine kinase = Adenosine kinase (Homo sapiens, UniProt P55263); assay: Inhibition of recombinant human ADK using [3H]-adenosine as substrate after 20 mins by TLC scanner-based analysis relative to control
Method in brief: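 ADK inhibition: 50 μM adenosine substrate with 10 μM test compound and 97 ng enzyme, 20 min at 37 °C.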

[1] = Stability in human plasma assessed as compound remaining at 3.3 umol/L after 60 mins by RF-MS analysis relative to control; assay type: ADME, cell-free; conditions: read-out: Stability
[2] = Stability in human plasma assessed as compound remaining at 3.3 umol/L after 15 mins by RF-MS analysis relative to control; assay type: ADME, cell-free; conditions: read-out: Stability
[3] = Stability in human plasma assessed as compound remaining at 3.3 umol/L after 120 mins by RF-MS analysis relative to control; assay type: ADME, cell-free; conditions: read-out: Stability
HepG2 = assay: Antiproliferative activity against human HepG2 cells after 72 hrs by XTT assay; assay type: functional, cell-based; conditions: HepG2, 72 h
CCRF-CEM [4] = assay: Induction of cell cycle arrest in human CCRF-CEM cells assessed as accumulation at S phase at IC50 concentration after 24 hrs by propidium iodide-staining based flow cytometry (reference value: 41.08%); assay type: functional
CCRF-CEM [5] = assay: Inhibition of mitosis in human CCRF-CEM cells assessed Ser10 H3 phosphorylation positive cells at 5 times IC50 concentration after 24 hrs by flow cytometry relative to total cell population (reference value: 1.36%); assay type: functional; set-up: scale not given: the % may be the effect or the level left
[6] = Chemical stability of the compound assessed as compound remaining after 15 mins relative to control; assay type: physicochemical; conditions: read-out: Stability
CCRF-CEM [7] = assay: Inhibition of RNA synthesis in human CCRF-CEM cells assessed as RNA synthesis level at 5 times IC50 concentration after 24 hrs by BrU incorporation assay (reference value: 49.89%); assay type: functional; set-up: scale not given: the % may be the effect or the level left
CCRF-CEM [8] = assay: Induction of cell cycle arrest in human CCRF-CEM cells assessed as accumulation at subG1 phase at IC50 concentration after 24 hrs by propidium iodide-staining based flow cytometry (reference value: 3.45%); assay type: functional
Coxsackievirus B3 = assay: Antiviral activity against Human coxsackie B3 Nancy infected in human HeLa cells assessed as inhibited virus-induced cytopathic effect incubated for 2 days by XTT assay; assay type: functional, organism-based
Human orthopneumovirus = assay: Antiviral activity against Human respiratory syncytial virus A2 infected in Hep2 cells assessed as reduction in virus-induced cytopathic effect incubated for 4 days by CellTiter-Glo viability reagent based assay; assay type: functional, organism-based
dengue virus type 2 = assay: Antiviral activity against Dengue virus 2 Thailand/16681/84 infected in African green monkey Vero cells assessed as inhibition of virus replication incubated for 3 days by fluorescence microscopy; assay type: functional, organism-based
CCRF-CEM [9] = assay: Induction of cell cycle arrest in human CCRF-CEM cells assessed as accumulation at G2/M phase at 5 times IC50 concentration after 24 hrs by propidium iodide-staining based flow cytometry (reference value: 19.22%); assay type: functional
CCRF-CEM [10] = assay: Antiproliferative activity against human CCRF-CEM cells after 3 days by MTS assay; assay type: functional, cell-based; conditions: 72 h
CCRF-CEM [11] = assay: Inhibition of mitosis in human CCRF-CEM cells assessed Ser10 H3 phosphorylation positive cells at IC50 concentration after 24 hrs by flow cytometry relative to total cell population (reference value: 1.36%); assay type: functional; set-up: scale not given: the % may be the effect or the level left
CCRF-CEM [12] = assay: Inhibition of RNA synthesis in human CCRF-CEM cells assessed as RNA synthesis level at IC50 concentration after 24 hrs by BrU incorporation assay (reference value: 49.89%); assay type: functional; set-up: scale not given: the % may be the effect or the level left
CCRF-CEM [13] = assay: Induction of cell cycle arrest in human CCRF-CEM cells assessed as accumulation at G0/G1 phase at IC50 concentration after 24 hrs by propidium iodide-staining based flow cytometry (reference value: 39.70%); assay type: functional
[14] = Metabolic stability in human liver microsomes assessed as compound remaining at 5 umol/L after 60 mins relative to control; assay type: ADME, Microsome; conditions: read-out: Stability
Method in brief: (§1)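 Human microsomal fraction; percent compound remaining over time.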

[15] = Chemical stability of the compound assessed as compound remaining after 120 mins relative to control; assay type: physicochemical; conditions: read-out: Stability
CCRF-CEM [16] = assay: Induction of cell cycle arrest in human CCRF-CEM cells assessed as accumulation at subG1 phase at 5 times IC50 concentration after 24 hrs by propidium iodide-staining based flow cytometry (reference value: 3.45%); assay type: functional
[17] = Stability in human plasma assessed as compound remaining at 3.3 umol/L after 30 mins by RF-MS analysis relative to control; assay type: ADME, cell-free; conditions: read-out: Stability
U2OS = assay: Antiproliferative activity against human U2OS cells after 3 days by MTS assay; assay type: functional, cell-based; conditions: 72 h
HL-60 = assay: Antiproliferative activity against human HL60 cells after 72 hrs by XTT assay; assay type: functional, cell-based; conditions: HL-60, 72 h
CCRF-CEM [18] = assay: Induction of cell cycle arrest in human CCRF-CEM cells assessed as accumulation at S phase at 5 times IC50 concentration after 24 hrs by propidium iodide-staining based flow cytometry (reference value: 41.08%); assay type: functional
BJ = assay: Antiproliferative activity against human BJ cells after 3 days by MTS assay; conditions: 72 h
[19] = Metabolic stability in human liver microsomes assessed as compound remaining at 5 umol/L after 15 mins relative to control; assay type: ADME, Microsome; conditions: read-out: Stability; method in brief: as §1
[20] = Metabolic stability in human liver microsomes assessed as compound remaining at 5 umol/L after 30 mins relative to control; assay type: ADME, Microsome; conditions: read-out: Stability; method in brief: as §1
CCRF-CEM [21] = assay: Inhibition of DNA synthesis in human CCRF-CEM cells assessed as DNA synthesis level at IC50 concentration after 24 hrs by BrdU incorporation assay (reference value: 43.39%); assay type: functional; set-up: scale not given: the % may be the effect or the level left
K562 = assay: Antiproliferative activity against human K562 cells after 3 days by MTS assay; assay type: functional, cell-based; conditions: K562, 72 h
CCRF-CEM [22] = assay: Induction of cell cycle arrest in human CCRF-CEM cells assessed as accumulation at G2/M phase at IC50 concentration after 24 hrs by propidium iodide-staining based flow cytometry (reference value: 19.22%); assay type: functional
HCT-116 = assay: Antiproliferative activity against p53 gene knocked out human HCT116 cells after 3 days by MTS assay; assay type: functional, cell-based; conditions: HCT-116, 72 h
MRC5 = assay: Antiproliferative activity against human MRC5 cells after 3 days by MTS assay; conditions: MRC5, 72 h
[23] = Antiproliferative activity against human CEM-DNR-bulk cells after 3 days by MTS assay; conditions: 72 h
CCRF-CEM [24] = assay: Induction of cell cycle arrest in human CCRF-CEM cells assessed as accumulation at G0/G1 phase at 5 times IC50 concentration after 24 hrs by propidium iodide-staining based flow cytometry (reference value: 39.70%); assay type: functional
[25] = Effective permeability of the compound at 20 umol/L by PAMPA; assay type: ADME; conditions: 20 µM
A549 = assay: Antiproliferative activity against human A549 cells after 3 days by MTS assay; assay type: functional, cell-based; conditions: A549, 72 h
Hepatitis C virus [26] = assay: Antiviral activity against Hepatitis C virus genotype 2a infected in human Huh-luc replicon cells after 3 days by luciferase assay; assay type: functional, organism-based, Hepacivirus hominis; conditions: subtype 2a, 72 h
Hepatitis C virus [27] = assay: Antiviral activity against Hepatitis C virus genotype 1b infected in human Huh-luc replicon cells after 3 days by luciferase assay; assay type: functional, organism-based, Hepacivirus hominis; conditions: subtype 1b, 72 h
[28] = Chemical stability of the compound assessed as compound remaining after 30 mins relative to control; assay type: physicochemical; conditions: read-out: Stability
Influenza A virus = assay: Antiviral activity against Influenza A virus (A/Mexico/4108/2009(H1N1)) infected in MDCK cells assessed as inhibited virus-induced cytopathic effect incubated for 2 days by XTT assay; assay type: functional, organism-based

Sequence of Adenosine kinase (P55263 whole entry): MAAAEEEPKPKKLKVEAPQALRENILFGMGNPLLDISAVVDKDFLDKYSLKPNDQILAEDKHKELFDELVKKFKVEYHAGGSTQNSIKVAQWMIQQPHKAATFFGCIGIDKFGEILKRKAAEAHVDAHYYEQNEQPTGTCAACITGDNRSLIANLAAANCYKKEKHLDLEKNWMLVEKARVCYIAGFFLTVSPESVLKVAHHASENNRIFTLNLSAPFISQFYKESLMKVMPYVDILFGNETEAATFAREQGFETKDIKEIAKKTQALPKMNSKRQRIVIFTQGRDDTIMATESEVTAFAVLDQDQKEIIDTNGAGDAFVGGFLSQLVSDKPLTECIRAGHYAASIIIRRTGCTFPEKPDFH

SMILES: CSc1ncnc2c1c1occc1n2[C@@H]1O[C@H](CO)[C@@H](O)[C@H]1O
- IC50 (Adenosine kinase): > 10 µM
- remaining at 1 h, 3.3 µM [1]: 98%
- remaining at 0.25 h, 3.3 µM [2]: 99%
- remaining at 2 h, 3.3 µM [3]: 96%
- IC50 (HepG2): 2.01 µM
- Activity (CCRF-CEM [4]): 38.26%
- Activity (CCRF-CEM [5]): 0.9%
- remaining at 0.25 h [6]: 99%
- Activity (CCRF-CEM [7]): 6.55%
- Activity (CCRF-CEM [8]): 6.52%
- Activity (Coxsackievirus B3): inactive
- Activity (Human orthopneumovirus): inactive
- Activity (dengue virus type 2): inactive
- Activity (CCRF-CEM [9]): 13.3%
- IC50 (CCRF-CEM [10]): 0.14 µM
- Activity (CCRF-CEM [11]): 1.26%
- Activity (CCRF-CEM [12]): 0.39%
- Activity (CCRF-CEM [13]): 44.43%
- remaining at 1 h, 5 µM [14]: 98%
- remaining at 2 h [15]: 96%
- Activity (CCRF-CEM [16]): 14.06%
- remaining at 0.5 h, 3.3 µM [17]: 99%
- IC50 (U2OS): 0.34 µM
- IC50 (HL-60): 0.29 µM
- Activity (CCRF-CEM [18]): 53.55%
- IC50 (BJ): 0.49 µM
- remaining at 0.25 h, 5 µM [19]: 100%
- remaining at 0.5 h, 5 µM [20]: 99%
- Activity (CCRF-CEM [21]): 39.68%
- IC50 (K562): 0.27 µM
- Activity (CCRF-CEM [22]): 17.31%
- IC50 (HCT-116): 0.21 µM
- IC50 (MRC5): 9.37 µM
- IC50 [23]: 5.57 µM
- Activity (CCRF-CEM [24]): 33.16%
- log(permeability) [25]: -5.99
- IC50 (A549): 4.86 µM
- EC50 (Hepatitis C virus [26]): 0.24 µM
- EC50 (Hepatitis C virus [27]): 0.28 µM
- remaining at 0.5 h [28]: 99%
- Activity (Influenza A virus): inactive

SMILES: Cc1ncnc2c1c1c(ccn1C)n2[C@@H]1O[C@H](CO)[C@@H](O)[C@H]1O
- IC50 (Adenosine kinase): > 10 µM
- remaining at 1 h, 3.3 µM [1]: 81%
- remaining at 0.25 h, 3.3 µM [2]: 98%
- remaining at 2 h, 3.3 µM [3]: 79%
- IC50 (HepG2): 1.13 µM
- Activity (CCRF-CEM [4]): 51.03%
- Activity (CCRF-CEM [5]): 0.9%
- remaining at 0.25 h [6]: 98%
- Activity (CCRF-CEM [7]): 35.91%
- Activity (CCRF-CEM [8]): 5.1%
- Activity (Coxsackievirus B3): inactive
- Activity (Human orthopneumovirus): inactive
- Activity (dengue virus type 2): inactive
- Activity (CCRF-CEM [9]): 13.14%
- IC50 (CCRF-CEM [10]): 0.21 µM
- Activity (CCRF-CEM [11]): 1.06%
- Activity (CCRF-CEM [12]): 53.62%
- Activity (CCRF-CEM [13]): 31.75%
- remaining at 1 h, 5 µM [14]: 97%
- remaining at 2 h [15]: 91%
- Activity (CCRF-CEM [16]): 10.99%
- remaining at 0.5 h, 3.3 µM [17]: 83%
- IC50 (U2OS): 0.61 µM
- IC50 (HL-60): 1.51 µM
- Activity (CCRF-CEM [18]): 52.19%
- IC50 (BJ): 3.91 µM
- remaining at 0.25 h, 5 µM [19]: 99%
- remaining at 0.5 h, 5 µM [20]: 98%
- Activity (CCRF-CEM [21]): 48.49%
- IC50 (K562): 0.4 µM
- Activity (CCRF-CEM [22]): 17.22%
- IC50 (HCT-116): 0.33 µM
- IC50 (MRC5): 50 µM
- IC50 [23]: > 50 µM
- Activity (CCRF-CEM [24]): 34.66%
- log(permeability) [25]: -6.87
- IC50 (A549): 2.08 µM
- EC50 (Hepatitis C virus [26]): 0.12 µM
- EC50 (Hepatitis C virus [27]): 0.19 µM
- remaining at 0.5 h [28]: 97%
- Activity (Influenza A virus): inactive
